PubChem BioAssay AID624033 (Broad Institute, 2012)
Active and inactive are the calls of the source.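 Rule for the calls: active = raises 665 nm absorbance to half the iron-handling mutant's effect in both replicates, half-effect dose under 50 µM; inactive = the rest.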

system: not listed separately; assay: reduction of P. aeruginosa pyoverdine production, dose response, orthogonal assay for PvdQ inhibitor project, Chrome Azurol S readout, dry powder samples (AID 624033); conditions: P. aeruginosa pyoverdine, CAS absorbance 665 nm, 6 h
In short: (§1)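 Buffer or medium – CAA medium · Compound dosing – 10-point twofold dilution series, top dose 125 µM · Times – 6 h compound culture, 30 °C, then 30 min CAS dye · Technique – CAS dye absorbance, 665 nm · Controls – PvdQ mutant culture as 100% reference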

| SMILES | outcome |
| --- | --- |
| CN(C)CCCC(C#N)c1ccc(F)cc1 (stereo unspecified) | inactive |
| COCCOCCC(C#N)c1ccc(F)cc1 (stereo unspecified) | inactive |
| COCCC(C#N)c1ccc(F)cc1 (stereo unspecified) | inactive |

system: P. aeruginosa pyoverdine, CAS absorbance 665 nm, 6 h; assay: as above; conditions: not given
In short: as §1

| SMILES | AC50 [µM] |
| --- | --- |
| N#CC(c1cccc(Cl)n1)c1ccc(Cl)cc1F (stereo unspecified) | 30.7 |
| N#CC(c1ccc(Cl)cc1)c1ccc(Cl)cn1 (stereo unspecified) | 17.7 |
| N#CC(c1ccc(Cl)cc1)c1ncccc1Cl (stereo unspecified) | 48.3 |
| N#CC(c1ccc(Cl)cc1)c1cccc(C(F)(F)F)n1 (stereo unspecified) | 22.9 |
| N#CC(c1ccc(F)cc1)c1cccc(C(F)(F)F)n1 (stereo unspecified) | 6.21 |
| N#CC(c1ccc(Cl)cc1)c1cccc(Cl)n1 (stereo unspecified) | 46.4 |
| CCCCC(C#N)c1ccc(F)cc1 (stereo unspecified) | 27.7 |
| N#CC(c1cccc(C(F)(F)F)n1)c1ccc(Cl)cc1F (stereo unspecified) | 14.6 |
